# Source: PubChem BioAssay (Broad Institute)
# Compounds with a hit are over-represented: about 4% of the library has one in this group of screens.
# E-selectin induc = E-selectin induction on HUVECs | P16581 | HUVEC E-selectin immunofluorescence imaging; normalized: neutral wells 0, TNF-alpha wells 100 | activation, % at 7.58 µM | hit rate 0.37% among 260,000 | AID 686992;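 active = mean E-selectin-positive cell signal at least 10% of the positive control, reached in at least 60% of replicates, without over 20% cell loss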
#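 Test system: HUVEC | Signal: Immunofluorescence imaging | Read-out: Percent E-selectin-positive cells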
# C2C12 statin = suppression of simvastatin myotoxicity | C2C12 myotubes + simvastatin, ATP luminescence, 48 h; scaled: DMSO 0, geranylgeraniol control 100 | rescue of ATP level, % at 7.49 µM | hit rate 0.78% among 330,000 | AID 602340;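 active = mean ATP rescue above about 67%, or every replicate alone reaching that limit, limit read from the data, passing the limit was not always enough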;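 also: myotubes were challenged with 10 µM simvastatin during compound exposure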
# Ecoli rRNA inh = selective bacterial rRNA inhibition in E. coli; E. coli WT GFP vs humanized-ribosome RFP mutants, fluorescence, 24 h; active compounds read low; DMSO median 0, no signal -100; GFP signal change (wild-type ribosome), % (concentration not given with the values); hit rate 1.6% among 350,000; AID 720706;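 active = significant combined selectivity score with lowered wild-type GFP, culture density cut under 30%, mutant RFP and density less affected; inactive = any of these conditions unmet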
# FN deposition inh = fibronectin deposition inhibition | AH1F fibroblasts, Alexa488-fibronectin deposition fluorescence, overnight | inhibition, % at 12.6 µM | hit rate 0.086% among 350,000 | AID 743247;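 active = mean inhibition across replicates of 30% or more, regardless of how many single replicates reach that level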;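 also: positive control wells lacked labelled fibronectin entirely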
#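 Material – AH1F fibroblast monolayer, labelled fibronectin deposition · Reagent – labelled fibronectin 24 nM · Timing – 1 h adhesion, overnight exposure · Measured by – fluorescence at 485 nm excitation, 525 nm emission · Read-out – inhibition of fibronectin deposition signal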
# SIRT5 inh = sirtuin-5 (human) deacylase inhibition | AID 652115 | Q9NXA8 | inhibition, % at 15 µM | Purified SirT5, succinyl-peptide AMC, trypsin-coupled fluorescence | hit rate 1.1% among 330,000; in the data active = inhibition above about 15%
# FGF22 binding = FGF22 (human) thermal shift binding | Q9HCT0 | recombinant FGF22 thermal shift, SYPRO orange fluorescence; percent of sucrose octasulfate shift, DMSO zero | activity (Tm shift, normalised), % at 9.99 µM | hit rate 1.5% among 340,000 | AID 651658;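 active = mean Tm shift, scaled 0 neutral to 100 positive control, at about 1.3% or above, every replicate too, limit read from the data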
# Target sequence (Q9HCT0 whole entry, looked up): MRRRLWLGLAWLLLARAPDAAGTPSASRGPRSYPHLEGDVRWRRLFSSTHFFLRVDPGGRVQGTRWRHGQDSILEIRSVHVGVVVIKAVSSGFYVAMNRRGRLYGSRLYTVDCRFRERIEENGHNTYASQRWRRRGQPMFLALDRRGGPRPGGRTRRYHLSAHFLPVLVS
# * = called active by the depositor; nt = not tested or not shown; ! = a repeat was not active.
SMILES,E-selectin induc,C2C12 statin,Ecoli rRNA inh,FN deposition inh,SIRT5 inh,FGF22 binding
O=C(NCC[C@H]1CC[C@H](NS(=O)(=O)c2cccc(Cl)c2)[C@@H](CO)O1)c1cnccn1,0,13,-5,3,12,-1
CCOC(=O)c1ccc(S(=O)(=O)NC2CCC(C)CC2)cc1 (configuration not stated),0,14,-52,-10,21*,0
CC=Cc1ccc2n(c1=O)C[C@H]1[C@H](CO)[C@@H](C(=O)N[C@H](C)c3ccccc3)N(C(=O)c3cnccn3)[C@@H]21 (mixture of isomers),-2,15,-1,nt,1,0
Cc1noc(C)c1NC(=O)N(C)C[C@H]1Oc2c(NC(=O)C3CC3)cccc2C(=O)N([C@@H](C)CO)C[C@H]1C,0,-1,3,nt,2,1
C[C@H](CO)N1C[C@H](C)[C@@H](CN(C)C)Oc2cc(-c3cccnc3)ccc2S1(=O)=O,0,5,1,-3,10,0
COC(=O)c1c(C(C)=O)c(C)n(C)c1C,0,nt,0,-3,16*,0
CC(C)OC(=O)c1cccc(C(=O)O)n1,nt,nt,18,9,19*,nt
CO/N=C/c1ccc(Sc2ccccc2N)c([N+](=O)[O-])c1,nt,128*,nt,nt,nt,nt
CO[C@H]1CN(C)C(=O)c2ccc(NS(=O)(=O)c3ccccc3Cl)cc2OC[C@H](C)NC[C@@H]1C,0,2,2,11,0,0
COc1cc(/C=N/NC(=O)C(=O)NCC2CCCO2)ccc1OCC(=O)N1CCOCC1 (configuration not stated),nt,nt,12,0,0,44*
C[C@@H]1CCCCO[C@@H](CN(C)C(=O)CCCN(C)C)[C@@H](C)CN([C@H](C)CO)C(=O)c2cc(NC(=O)c3ccncc3)ccc2O1,0,nt,4,-14,nt,0
C[C@H]1CCCCO[C@H](CN(C)C(=O)Nc2ccccc2)[C@@H](C)CN([C@@H](C)CO)C(=O)c2cc(NC(=O)C3CCCCC3)ccc2O1,0,nt,-2,6,4,0
CC(C)Cn1c(=O)c(C(=O)Nc2ccncc2)c(O)c2ccccc21,nt,-56,-26*,-1,-3,0
N#Cc1c(F)cccc1N1CCC(C#N)CC1,-1,nt,1,13,-10,0
CC(=O)Nc1ccc(-c2csc(NCc3ccccc3)n2)cc1,0,nt,2,2,-2,0
O=C(Nc1ccccc1F)N1CCCCN2[C@@H](CO)[C@H](c3ccc(-c4cccnc4)cc3)[C@@H]2C1,0,nt,-19*,nt,9,0
COc1ccc(CC(=O)NNC(=O)c2ccc(Br)s2)cc1OC,0,5,0,0,-4,43*
COc1ccc2c3c([nH]c2c1)[C@@H](CO)N(C(=O)c1ccccc1)CC31CCN(C(=O)CC2CC2)CC1,0,nt,2,nt,nt,0
O=C(CSc1nc(-c2ccco2)cc(C(F)(F)F)n1)NCCc1ccccc1,nt,89*,nt,nt,nt,nt
C[C@H]1CN([C@@H](C)CO)C(=O)c2cc(NC(=O)c3ccncc3)ccc2O[C@H]1CN(C)C(=O)Nc1ccc(C(F)(F)F)cc1,0,-37,-3,1,-3,0
C[C@@H]1CN([C@H](C)CO)C(=O)c2cc(NC(=O)c3ccncc3)ccc2O[C@@H]1CN(C)Cc1ccc2c(c1)OCO2,nt,-14,nt,nt,2,0
Nc1nc(C2CC2)c(Sc2sc(N)nc2C2CC2)s1,nt,69*,nt,nt,nt,nt
Cn1c(SCC(=O)N(Cc2ccccc2)C(C)(C)C)nc2ccccc21,nt,nt,-31*,nt,-1,0
Cc1cc(C(=O)NC(Cc2c[nH]c3ccccc23)C(=O)O)c(C)o1 (configuration not stated),0,12,9,-3,-5,0
C[C@@H]1CN([C@@H](C)CO)C(=O)Cc2cc(NS(C)(=O)=O)ccc2O[C@@H]1CN(C)Cc1ccccc1,0,10,2,nt,-3,0
Cc1cc(C)cc(Cn2cc(CN3CC(N4CCN(CCO)CC4)CS3(=O)=O)nn2)c1 (configuration not stated),3,nt,8,5,29*,0
COc1ccc(NC(=O)Nc2ccc3c(c2)CC(=O)N([C@H](C)CO)C[C@H](C)[C@@H](CN(C)C(=O)Nc2ccc(OC)cc2)O3)cc1,0,18,0,nt,2,0
